Converted amounts (≈) assume the structure as drawn.
What was measured:
[1] = test system: MT2; experiment: Cytotoxicity against human MT2 cells assessed as decrease in cell viability after 3 days […]; assay type: functional; details: MT2, 72 h
[2] = Half life in human liver microsomes; assay type: ADME, microsome
[3] = Permeability in human Caco2 cells; assay type: ADME, cell-based; details: Caco-2, read-out: permeability
[4] = Metabolic stability in human liver microsomes assessed as parent compound remaining after 10 mins; assay type: ADME, microsome; details: read-out: Stability
Outline: (§1)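 Compound at 3 μM was incubated with human or rat liver microsomes, and the percentage of parent compound remaining was measured after 10 min.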

[5] = Metabolic stability in rat liver microsomes assessed as parent compound remaining after 10 mins; assay type: ADME, microsome; details: read-out: Stability; outline: as §1
[6] = Oral bioavailability in Sprague-Dawley rat at 5 mg/kg; assay type: ADME, organism-based; details: in vivo
Outline: (§2)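 Male Sprague-Dawley rats (300−350 g) with jugular vein and/or bile duct cannulas, n = 3 per route; dosed as a solution in PEG-400/ethanol (90/10). The iv dose was 1 mg/kg given as a 0.5 min bolus, with jugular blood sampled from 2 to 1440 min. The po dose was 5 mg/kg after an overnight fast, sampled from 15 to 1440 min. Plasma was taken from EDTA blood.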

[7] = AUC in Sprague-Dawley rat at 5 mg/kg, po after 24 hrs; assay type: ADME, organism-based; parameters: time < 24 hr, dose 5 mg/kg, route oral; details: in vivo; outline: as §2
[8] = Clearance in Sprague-Dawley rat at 1 mg/kg, iv; assay type: ADME, organism-based; details: in vivo
[9] = Volume of distribution at steady state in Sprague-Dawley rat at 1 mg/kg, iv; assay type: ADME, organism-based; details: in vivo, read-out: Vdss; outline: as §2
[10] = Half life in Sprague-Dawley rat at 1 mg/kg, iv; assay type: ADME, organism-based; details: in vivo
[11] = test system: Human immunodeficiency virus 1; experiment: Antiviral activity against ENV pseudotyped CCR5-tropic HIV1 […] infected in human HeLa67 cells after 3 days by luciferase reporter gene assay; assay type: functional, organism-based; details: Human immunodeficiency virus 1, HeLa67, 72 h
Outline: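 Single-cycle infection with env-deleted, luciferase-reporter HIV-1 pseudotyped with the JRFL (CCR5) envelope, supplied by transfection; viral titers normalized by luminescence without compound. HeLa 67 cells were infected in the presence of compounds given as 3-fold serial dilutions made from 30 mM DMSO stocks.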

[12] = Aqueous solubility of the compound; assay type: physicochemical; details: buffer
[13] = Half life in rat liver microsomes; assay type: ADME, microsome
[14] = biological target: Cytochrome P450 3A4 (Homo sapiens, UniProt P08684); experiment: Inhibition of CYP3A4 (unknown origin); assay type: ADME
[15] = Aqueous solubility of the compound at pH 1; assay type: physicochemical; details: buffer
Outline: (§3)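 Crystalline solid sample; aqueous solubility measured in buffers at the stated pH.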

[16] = Aqueous solubility of the compound at pH 10; assay type: physicochemical; details: buffer; outline: as §3
[17] = AUC in beagle dog at 5 mg/kg, po; assay type: ADME, organism-based, Canis lupus familiaris; details: in vivo
Outline: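 Crossover study in three male beagle dogs (12 ± 0.4 kg) with a one-week washout between routes; dosed in PEG-400/ethanol (90/10) with pH adjusted by 0.1 N NaOH. After an overnight fast, 5 mg/kg was given by oral gavage. Serial blood was drawn before dosing and at 15–1440 min.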

[18] = test system: Human immunodeficiency virus 1; experiment: Antiviral activity against recombinant pseudotyped HIV1 subtype B infected in human U87 cells expressing CD4/CCR5/CXCR4 by luciferase reporter gene assay; assay type: functional, organism-based; details: Human immunodeficiency virus 1, subtype B, U-87 MG
[19] = test system: Human immunodeficiency virus 1; experiment: Antiviral activity against recombinant pseudotyped HIV1 subtype A infected in human U87 cells expressing CD4/CCR5/CXCR4 by luciferase reporter gene assay; assay type: functional, organism-based; details: Human immunodeficiency virus 1, subtype A, U-87 MG
[20] = test system: Human immunodeficiency virus 1; experiment: Antiviral activity against recombinant pseudotyped HIV1 subtype C infected in human U87 cells expressing CD4/CCR5/CXCR4 by luciferase reporter gene assay; assay type: functional, organism-based; details: Human immunodeficiency virus 1, subtype C, U-87 MG
[21] = test system: Rattus norvegicus; experiment: Oral bioavailability in Sprague-Dawley rat assessed as BMS-626529 formation at 5 mg/kg; assay type: ADME, organism-based; details: in vivo
[22] = test system: Canis familiaris; experiment: Oral bioavailability in beagle dog assessed as BMS-626529 formation at 5 mg/kg; assay type: ADME, organism-based, Canis lupus familiaris; details: in vivo
[23] = test system: Cynomolgus monkey; experiment: Oral bioavailability in cynomolgus monkey assessed as BMS-626529 formation at 5 mg/kg administered via gavage; assay type: ADME, organism-based, Macaca fascicularis; details: in vivo
[24] = Drug uptake in Sprague-Dawley rat plasma assessed as BMS-626529 level at <= 25 mg/kg, po after 3 hrs; assay type: ADME, organism-based; details: in vivo
Outline: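 Rats were dosed orally with parent (solution in PEG-400/EtOH/0.1 N NaOH at ≤25 mg/kg; suspension at 200 mg/kg) or with prodrug as an aqueous solution. Plasma AUC of the parent drug was compared between the two.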

[25] = Drug uptake in Sprague-Dawley rat plasma assessed as BMS-626529 level at 200 mg/kg, po after 3 hrs; assay type: ADME, organism-based; details: in vivo
[26] = biological target: Envelope glycoprotein gp160 (Human immunodeficiency virus 1) (UniProt Q6QLK5); experiment: Binding affinity to HIV-1 JRFL gp120 assessed as half life for dissociation
Sequence of Envelope glycoprotein gp160 (Human immunodeficiency virus 1) (Q6QLK5 1-814): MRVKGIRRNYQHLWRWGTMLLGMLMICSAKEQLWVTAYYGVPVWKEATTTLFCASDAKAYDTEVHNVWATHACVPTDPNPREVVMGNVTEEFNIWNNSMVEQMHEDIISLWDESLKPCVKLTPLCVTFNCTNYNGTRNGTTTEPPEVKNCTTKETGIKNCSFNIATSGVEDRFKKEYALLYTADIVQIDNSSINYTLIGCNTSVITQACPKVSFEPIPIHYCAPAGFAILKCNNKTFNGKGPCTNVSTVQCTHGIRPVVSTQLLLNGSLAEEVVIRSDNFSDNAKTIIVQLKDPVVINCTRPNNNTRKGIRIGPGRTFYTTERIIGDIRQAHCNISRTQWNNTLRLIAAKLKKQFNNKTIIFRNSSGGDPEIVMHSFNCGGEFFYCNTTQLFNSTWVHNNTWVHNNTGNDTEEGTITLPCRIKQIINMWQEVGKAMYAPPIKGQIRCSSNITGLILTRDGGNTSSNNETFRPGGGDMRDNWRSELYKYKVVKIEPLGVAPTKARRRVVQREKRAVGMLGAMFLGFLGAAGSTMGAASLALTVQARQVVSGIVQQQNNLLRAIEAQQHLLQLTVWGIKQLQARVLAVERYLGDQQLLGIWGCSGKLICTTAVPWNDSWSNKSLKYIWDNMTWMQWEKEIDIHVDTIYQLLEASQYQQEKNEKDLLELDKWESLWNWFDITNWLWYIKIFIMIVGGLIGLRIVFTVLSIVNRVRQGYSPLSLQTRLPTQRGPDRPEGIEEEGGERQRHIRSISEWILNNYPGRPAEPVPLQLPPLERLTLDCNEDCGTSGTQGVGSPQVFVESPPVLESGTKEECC

Sequence of Cytochrome P450 3A4 (P08684 whole entry): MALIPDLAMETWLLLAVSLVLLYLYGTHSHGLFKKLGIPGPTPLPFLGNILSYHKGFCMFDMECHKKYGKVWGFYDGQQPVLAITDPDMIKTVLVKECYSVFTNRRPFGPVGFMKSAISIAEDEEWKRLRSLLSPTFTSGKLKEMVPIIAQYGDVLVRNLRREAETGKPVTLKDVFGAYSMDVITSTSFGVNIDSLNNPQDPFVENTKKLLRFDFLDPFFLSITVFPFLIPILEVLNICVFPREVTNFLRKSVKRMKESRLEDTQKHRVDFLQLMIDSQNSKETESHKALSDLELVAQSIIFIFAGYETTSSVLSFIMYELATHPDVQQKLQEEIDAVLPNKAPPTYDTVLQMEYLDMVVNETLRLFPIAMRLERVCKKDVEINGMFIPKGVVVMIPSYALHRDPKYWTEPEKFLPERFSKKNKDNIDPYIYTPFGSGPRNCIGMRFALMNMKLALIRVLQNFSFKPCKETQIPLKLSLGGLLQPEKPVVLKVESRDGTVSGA

Row | Compound | CC50 [1] | half-life [2] | Papp [3] | remaining at 10 min [4] | remaining at 10 min [5] | bioavailability [6] | AUC at 24 h [7] | clearance [8] | Vd [9] | half-life [10] | EC50 [11] | half-life [13] | further results
1 | COc1cnc(-c2cncc(=O)[nH]2)c2[nH]cc(C(=O)C(=O)N3CCN(C(=O)c4ccccc4)CC3)c12 | > 300000 nM | > 1.67 h | 6.6 ×10⁻⁶ cm/s | 100% | 100% | 0.43% | 0.13 µM·h | 5.6 mL/min/kg | 0.18 L/kg | 0.8 h | 0.21 nM | – | –
2 | CCNC(=O)c1ncn(-c2ncc(OC)c3c(C(=O)C(=O)N4CCN(C(=O)c5ccccc5)CC4)c[nH]c23)n1 | > 300000 nM | – | < 1.5 ×10⁻⁶ cm/s | 97% | 100% | – | – | – | – | – | 0.14 nM | – | solubility [12]: 58 µg/mL (≈ 109 µM)
3 | COCc1ncn(-c2ncc(OC)c3c(C(=O)C(=O)N4CCN(C(=O)c5ccccc5)[C@H](C)C4)c[nH]c23)n1 | > 300000 nM | 1.67 h | 2.2 ×10⁻⁶ cm/s | – | – | – | – | – | – | – | 0.09 nM | 1.67 h | –
4 | COc1cnc(-n2ccc(C)n2)c2[nH]cc(C(=O)C(=O)N3CCN(C(=O)c4ccccc4)[C@H](C)C3)c12 | 142000 nM | – | 20 ×10⁻⁶ cm/s | 72% | 78% | 72.8% | 13.2 µM·h | – | 0.47 L/kg | 0.56 h | 0.16 nM | – | solubility [12]: 69 µg/mL (≈ 142 µM)
5 | COc1cnc(-n2ccc(C)n2)c2[nH]cc(C(=O)C(=O)N3CCN(C(=O)c4ccccc4)CC3)c12 | 130000 to 154000 nM | – | 26 ×10⁻⁶ cm/s | 80% | 100% | 43.7% | 15.7 µM·h | – | 0.23 L/kg | 0.9 h | 0.05 nM | – | solubility [12]: 17 µg/mL (≈ 36 µM)
6 | CCc1ncn(-c2ncc(OC)c3c(C(=O)C(=O)N4CCN(C(=O)c5ccccc5)CC4)c[nH]c23)n1 | 90000 nM | – | 26.1 ×10⁻⁶ cm/s | 100% | 94% | 86% | 254 µM·h | 0.7 mL/min/kg | 0.12 L/kg | 3.3 h | 0.05 nM | – | –
7 | COc1cnc(-n2cccn2)c2[nH]cc(C(=O)C(=O)N3CCN(C(=O)c4ccccc4)CC3)c12 | 288000 nM | > 1.67 h | < 1.5 ×10⁻⁶ cm/s | – | – | 77.1% | 25.6 µM·h | 5.6 mL/min/kg | 0.48 L/kg | 1.8 h | 0.58 nM | > 1.67 h | –
8 | O=C(C(=O)N1CCN(C(=O)c2ccccc2)CC1)c1c[nH]c2ccccc12 | – | > 1.67 h | > 10 ×10⁻⁶ cm/s | – | – | – | – | – | – | – | – | > 1.67 h | –
9 | COc1cnc(-n2cncn2)c2[nH]cc(C(=O)C(=O)N3CCN(C(=O)c4ccccc4)CC3)c12 | > 300000 nM | – | 14.6 ×10⁻⁶ cm/s | 83% | 97% | 90% | 48.7 µM·h | – | 0.4 L/kg | 2.6 h | 0.09 nM | – | IC50 [14]: 1000 nM
10 | COc1cnc(-n2ccnn2)c2[nH]cc(C(=O)C(=O)N3CCN(C(=O)c4ccccc4)[C@H](C)C3)c12 | > 150000 nM | – | 14.3 ×10⁻⁶ cm/s | 83% | 78% | 59% | 8.6 µM·h | 12 mL/min/kg | 0.49 L/kg | 0.7 h | 0.08 nM | – | –
11 | COc1cnc(-n2ccc(N)n2)c2[nH]cc(C(=O)C(=O)N3CCN(C(=O)c4ccccc4)CC3)c12 | > 150000 nM | – | < 1.5 ×10⁻⁶ cm/s | 98% | 99% | 0.8% | 0.03 µM·h | 57 mL/min/kg | 0.4 L/kg | 0.5 h | 0.04 nM | – | –
12 | COc1cnc(-n2cnc(C)n2)c2[nH]cc(C(=O)C(=O)N3CCN(C(=O)c4ccccc4)CC3)c12 | > 300000 nM | – | 18.2 ×10⁻⁶ cm/s | – | – | – | 111 µM·h | – | – | – | – | – | solubility [15]: 50 µg/mL (≈ 106 µM); solubility [16]: 70 µg/mL (≈ 148 µM); AUC [17]: 61 µM·h; IC50 [18]: 4.59 nM; IC50 [19]: 87.9 nM; IC50 [20]: 7.09 nM; bioavailability [21]: 80 to 122%; bioavailability [22]: 80 to 122%; bioavailability [23]: 80 to 122%; Drug uptake [24]: Active; Drug uptake [25]: Active; T1/2 [26]: 7.63 h
13 | COc1cnc(-c2cncnc2)c2[nH]cc(C(=O)C(=O)N3CCN(C(=O)c4ccccc4)CC3)c12 | > 300000 nM | > 1.67 h | 1.5 to 4.9 ×10⁻⁶ cm/s | – | – | – | – | – | – | – | 0.51 nM | > 1.67 h | –
